The text below walks through data of ChEMBL document CHEMBL4130609, “Nitrobenzoyl Sesquiterpenoids with Cytotoxic Activities from a Marine-Derived Aspergillus ochraceus Fungus” (J Nat Prod, 2018).

In data set [1] the test system is 786-0. Description: Induction of apoptosis in human 786-O cells assessed as necrotic cells at 1 uM after 24 hrs by Annexin-V-FITC/propidium iodide staining based flow cytometric method (reference value: 10%). It counts as functional. A general note: Flow cytometry measures light scatter and fluorescence of single cells or particles in a stream.
Data set [2] has as its system 786-0. Description: Induction of apoptosis in human 786-O cells assessed as live cells at 1 uM after 24 hrs by Annexin-V-FITC/propidium iodide staining based flow cytometric method (reference value: 81.4%). Format: functional.
Data set [3] deals with 786-0. Description: Cell cycle arrest in human 786-O cells assessed as accumulation at S phase at 1 uM after 72 hrs by propidium iodide staining based flow cytometric method (reference value: 42.76%). It counts as functional.
Data set [4] concerns 786-0. Description: Induction of apoptosis in human 786-O cells assessed as necrotic cells at 1 uM after 72 hrs by Annexin-V-FITC/propidium iodide staining based flow cytometric method (reference value: 12.5%). It counts as functional.
In data set [5] the test system is 786-0. Description: Cell cycle arrest in human 786-O cells assessed as accumulation at S phase at 1 uM after 24 hrs by propidium iodide staining based flow cytometric method (reference value: 47.35%). It counts as functional.
Data set [6] deals with 786-0. Description: Cell cycle arrest in human 786-O cells assessed as accumulation at G0/G1 phase at 1 uM after 24 hrs by propidium iodide staining based flow cytometric method (reference value: 42.07%). Format: functional.
For data set [7], the system named is 786-0. Description: Cell cycle arrest in human 786-O cells assessed as accumulation at S phase at 2 uM after 72 hrs by propidium iodide staining based flow cytometric method (reference value: 42.76%). Format: functional.
Data set [8] deals with 786-0. Description: Induction of apoptosis in human 786-O cells assessed as early apoptotic cells at 1 uM after 24 hrs by Annexin-V-FITC/propidium iodide staining based flow cytometric method (reference value: 1.6%). Format: functional.
Data set [9] concerns 786-0. Description: Induction of apoptosis in human 786-O cells assessed as early apoptotic cells at 2 uM after 72 hrs by Annexin-V-FITC/propidium iodide staining based flow cytometric method (reference value: 1.2%). It counts as functional.
Data set [10] deals with 786-0. Description: Induction of apoptosis in human 786-O cells assessed as live cells at 2 uM after 24 hrs by Annexin-V-FITC/propidium iodide staining based flow cytometric method (reference value: 81.4%). Format: functional.
Data set [11] has as its system 786-0. Description: Induction of apoptosis in human 786-O cells assessed as late apoptotic cells at 2 uM after 72 hrs by Annexin-V-FITC/propidium iodide staining based flow cytometric method (reference value: 4.2%). Format: functional.
The test system of data set [12] is 786-0. Description: Cell cycle arrest in human 786-O cells assessed as accumulation at S phase at 2 uM after 24 hrs by propidium iodide staining based flow cytometric method (reference value: 47.35%). It counts as functional.
The test system of data set [13] is 786-0. Description: Cell cycle arrest in human 786-O cells assessed as accumulation at G2/M phase at 2 uM after 72 hrs by propidium iodide staining based flow cytometric method (reference value: 12.29%). Format: functional.
Data set [14] has as its system 786-0. Description: Induction of apoptosis in human 786-O cells assessed as live cells at 2 uM after 72 hrs by Annexin-V-FITC/propidium iodide staining based flow cytometric method (reference value: 82.2%). It counts as functional.
Data set [15] relates to 786-0. Description: Induction of apoptosis in human 786-O cells assessed as live cells at 1 uM after 72 hrs by Annexin-V-FITC/propidium iodide staining based flow cytometric method (reference value: 82.2%). It counts as functional.
The test system of data set [16] is 786-0. Description: Cytotoxicity against human 786-O cells after 72 hrs by CCK8 assay. Format: functional, cell-based. The settings on record: 786-0, 72 h. In a few lines: (§1)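 ACHN cells grown in MEM with 10% FBS; OS-RC-2 and 786-O cells grown in RPMI1640 with 10% FBS. Seeded at 400 to 800 cells/well and treated with a 9-point series from 100 down to 0.00153 μM, or solvent control, for 72 h. Viability read by CCK-8 absorbance at 450 nm in triplicate. IC50 taken from dose–response curves.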
For orientation: Tetrazolium assays rely on reduction of a dye to a coloured formazan, in cell work by metabolically active cells.

The subject of data set [17] is 786-0. Description: Cell cycle arrest in human 786-O cells assessed as accumulation at G0/G1 phase at 2 uM after 24 hrs by propidium iodide staining based flow cytometric method (reference value: 42.07%). Format: functional.
Data set [18] deals with 786-0. Description: Induction of apoptosis in human 786-O cells assessed as late apoptotic cells at 1 uM after 72 hrs by Annexin-V-FITC/propidium iodide staining based flow cytometric method (reference value: 4.2%). It counts as functional.
For data set [19], the system named is 786-0. Description: Cell cycle arrest in human 786-O cells assessed as accumulation at G2/M phase at 2 uM after 24 hrs by propidium iodide staining based flow cytometric method (reference value: 10.58%). It counts as functional.
Data set [20] relates to 786-0. Description: Cell cycle arrest in human 786-O cells assessed as accumulation at G2/M phase at 1 uM after 72 hrs by propidium iodide staining based flow cytometric method (reference value: 12.29%). Format: functional.
Data set [21] concerns 786-0. Description: Cell cycle arrest in human 786-O cells assessed as accumulation at G0/G1 phase at 1 uM after 72 hrs by propidium iodide staining based flow cytometric method (reference value: 44.95%). It counts as functional.
The subject of another data set is ACHN. Description: Cytotoxicity against human ACHN cells after 72 hrs by CCK8 assay. Format: functional, cell-based. The method, boiled down:
as §1

Data set [22] has as its system RAW264.7. Description: Cytotoxicity against mouse RAW264.7 cells at 0.5 to 4 uM after 8 hrs by MTT assay. Format: cell-based. Conditions: raw264.7, 8 h. The method, boiled down: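 Luciferase-reporter RAW264.7 cells received compounds at 4, 2, 1 and 0.5 μM for 30 min, then 1 μg/mL LPS for 8 h. Viability at these concentrations was assessed by MTT.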
The subject of data set [23] is 786-0. Description: Induction of apoptosis in human 786-O cells assessed as necrotic cells at 2 uM after 24 hrs by Annexin-V-FITC/propidium iodide staining based flow cytometric method (reference value: 10%). Format: functional.
Data set [24] has as its system 786-0. Description: Induction of apoptosis in human 786-O cells assessed as necrotic cells at 2 uM after 72 hrs by Annexin-V-FITC/propidium iodide staining based flow cytometric method (reference value: 12.5%). Format: functional.
The test system of a further data set is OS-RC-2. Description: Cytotoxicity against human OS-RC2 cells after 72 hrs by CCK8 assay. Format: functional, cell-based. The settings on record: OS-RC-2, 72 h. The method, boiled down: as §1
In data set [25] the test system is 786-0. Description: Induction of apoptosis in human 786-O cells assessed as late apoptotic cells at 1 uM after 24 hrs by Annexin-V-FITC/propidium iodide staining based flow cytometric method (reference value: 7%). Format: functional.
Data set [26] has as its system 786-0. Description: Induction of apoptosis in human 786-O cells assessed as late apoptotic cells at 2 uM after 24 hrs by Annexin-V-FITC/propidium iodide staining based flow cytometric method (reference value: 7%). It counts as functional.
In data set [27] the test system is 786-0. Description: Cell cycle arrest in human 786-O cells assessed as accumulation at G0/G1 phase at 2 uM after 72 hrs by propidium iodide staining based flow cytometric method (reference value: 44.95%). Format: functional.
Data set [28] has as its system 786-0. Description: Induction of apoptosis in human 786-O cells assessed as early apoptotic cells at 2 uM after 24 hrs by Annexin-V-FITC/propidium iodide staining based flow cytometric method (reference value: 1.6%). Format: functional.
Data set [29] relates to 786-0. Description: Induction of apoptosis in human 786-O cells assessed as early apoptotic cells at 1 uM after 72 hrs by Annexin-V-FITC/propidium iodide staining based flow cytometric method (reference value: 1.2%). Format: functional.
The test system of data set [30] is 786-0. Description: Cell cycle arrest in human 786-O cells assessed as accumulation at G2/M phase at 1 uM after 24 hrs by propidium iodide staining based flow cytometric method (reference value: 10.58%). It counts as functional.
For data set [31], the system named is RAW264.7. Description: Inhibition of LPS-induced NFkappaB (unknown origin) activation expressed in mouse RAW264.7 cells at 4 uM pretreated for 30 mins followed by LPS-stimulation after 8 hrs by luciferase reporter gene assay relative to control. It counts as cell-based. Conditions: Homo sapiens. In a few lines: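 RAW264.7 cells stably carrying an NF-κB luciferase reporter were pretreated with compounds for 30 min at 4, 2, 1 and 0.5 μM. They were then stimulated with 1 μg/mL LPS for 8 h. Luciferase activity was measured in triplicate. BAY11-7082 at 5 μM served as positive control.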
In general terms: In a reporter assay the amount or activity of a reporter protein is the signal.

With `CC(=O)OC[C@@]1(C)CCC[C@@]2(C)[C@H]1[C@H](OC(=O)c1ccc([N+](=O)[O-])cc1)C=C1C(=O)OC[C@@]12O`, the Activity is reported as 15.8% in the data set with 786-0 [1]; 78.6% in the data set on 786-0 [2]; 32.77% in the data set on 786-0 [3]; 18.6% in the data set on 786-0 [4]; 47% with 786-0 [5]; 38% with 786-0 [6]. Besides, the Activity is 35.56% in the data set with 786-0 [7]; 1.3% with 786-0 [8]; 1% in the data set on 786-0 [9]; 66.5% in the data set with 786-0 [10]; 9.1% in the data set with 786-0 [11]; 49.91% in the data set with 786-0 [12]. For the same compound, the Activity in the data set on 786-0 [13] was 13.38%; with 786-0 [14], 58.3%; in the data set with 786-0 [15] it was 74.7%; in the data set with 786-0 [17] it was 42.23%; with 786-0 [18], 5%; with 786-0 [19], 7.86%. Besides, the Activity in the data set with 786-0 [20] is 13.06%; in the data set with 786-0 [21], 54.16%; with RAW264.7 [22] it was “Non-Toxic”; with 786-0 [23], 26%; with 786-0 [24], 31.5%; in the data set on 786-0 [25], 4.3%. Moreover, the Activity in the data set on 786-0 [26] was found to be 6.5%; in the data set with 786-0 [27] it was 51.06%; in the data set on 786-0 [28], 1.1%; in the data set on 786-0 [29], 1.7%; in the data set on 786-0 [30], 8.53%. Further, the IC50 (in general, the point on the concentration scale where inhibition reaches its midpoint) with 786-0 [16] turned out to be 2.3 µM; in the data set on ACHN it was 4.1 µM; in the data set with OS-RC-2 it was 5.3 µM.

Consider `C[C@]1(COC(=O)c2ccc([N+](=O)[O-])cc2)CCC[C@@]2(C)[C@H]1[C@H](O)C=C1C(=O)OC[C@@]12O`, for which the IC50 turned out to be 4.3 µM in the data set with 786-0 [16], 11 µM with ACHN and 8.2 µM in the data set on OS-RC-2.

Take `C[C@]1(CO)CCC[C@]2(C)[C@H]3COC(=O)C3=C[C@@H](OC(=O)c3ccc([N+](=O)[O-])cc3)[C@@H]12`: the IC50 in the data set on 786-0 [16] is 20 µM; with ACHN it was 25 µM; in the data set on OS-RC-2 it was 30 µM.

As for `C[C@]1(CO)CCC[C@@]2(C)[C@H]1[C@H](OC(=O)c1ccc([N+](=O)[O-])cc1)C=C1C(=O)OC[C@@]12O`, the IC50 turned out to be 0.89 µM with 786-0 [16], 1.5 µM with ACHN and 1.5 µM in the data set with OS-RC-2.

For the compound `CO[C@H]1C2=C(COC2=O)[C@@]2(C)CCC[C@](C)(CO)[C@@H]2[C@@H]1O`, the Activity result with RAW264.7 [22] is “Non-Toxic”.

For `C[C@]1(COC(=O)c2ccc([N+](=O)[O-])cc2)CCC[C@]2(C)[C@H]3COC(=O)C3=C[C@@H](O)[C@@H]12`, in the data set with RAW264.7 [31], the inhibition – broadly, the share of the control response that was lost under treatment – worked out at 16%. Also, the IC50 in the data set on 786-0 [16] turned out to be 24 µM; with ACHN, 30 µM; in the data set with OS-RC-2, 23 µM. Besides, the Activity entry in the data set on RAW264.7 [22] was “Non-Toxic”.

For `CNC(=O)c1cc(Oc2ccc(NC(=O)Nc3ccc(Cl)c(C(F)(F)F)c3)cc2)ccn1` [SORAFENIB], the IC50 in the data set with 786-0 [16] came out at 4.9 µM; in the data set on ACHN, 3.4 µM; in the data set on OS-RC-2, 7 µM.

In the case of `CC(=O)OC[C@@]1(C)CCC[C@]2(C)[C@H]3COC(=O)C3=C[C@@H](OC(=O)c3ccc([N+](=O)[O-])cc3)[C@@H]12`, the 50% inhibitory concentration (IC50) came out at 14 µM in the data set on 786-0 [16], 13 µM in the data set with ACHN and 11 µM with OS-RC-2. The Activity entry in the data set on RAW264.7 [22] is on record as “Non-Toxic”.
